Legend:
[1] = system: Monoclonal antibody (mAb) 2E2; assay: Relative binding affinity against human monoclonal antibody (mAb) 2E2 compared to cocaine
[2] = system: Monoclonal antibody (mAb) 2E2; assay: Binding affinity against human monoclonal antibody (mAb) 2E2 relative to cocaine by ELISA method.
Method in brief: (§1)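 Competition ELISA with human mAb 2E2 (from SCID mouse ascites, partially purified by sodium sulfate precipitation and protein A chromatography). Detection with biotinylated goat anti-human IgG (γ-chain-specific). IC50 obtained by three-parameter logistic fit. RBA is the competitor IC50 divided by the cocaine IC50. Values are averages of three or more independent experiments, each done in duplicate.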

[3] = target: Monoclonal antibody (mAb) 2E2; assay: Relative binding affinity against human monoclonal antibody 2E2 compared to [3H]cocaine
Method in brief: (§2)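 Radioligand competition with 1 nM [3H]-cocaine diluted with 14 nM unlabeled cocaine and 0.4 nM mAb 2E2, against varying unlabeled competitor. Separation was by double-antibody precipitation (goat anti-human Fc) and read by scintillation counting. Duplicate data were fitted to a three-parameter logistic equation for IC50. RBA is the Ki of the compound divided by the Ki of cocaine. Three repeats were run.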

[4] = system: Monoclonal antibody (mAb) 2E2; assay: Relative binding affinity for human monoclonal antibody (mAb) 2E2
[5] = target: Monoclonal antibody (mAb) 2E2; assay: Dissociation Constant for human monoclonal antibody 2E2 with [3H]cocaine
Method in brief: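 Saturation binding of [3H]-cocaine to mAb 2E2. Bound ligand was separated by double-antibody precipitation, using goat anti-human Fc as the first antibody, and counted by liquid scintillation. Kd was fitted from counts per minute against total cocaine concentration to a binding isotherm. Points are averages of duplicates. Each experiment was run three times.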

[6] = target: Monoclonal antibody (mAb) 2E2; assay: Binding affinity towards human monoclonal antibody 2E2 using [3H]cocaine; method in brief: as §2
[7] = system: Monoclonal antibody (mAb) 2E2; assay: Binding affinity against human monoclonal antibody (mAb) 2E2 by ELISA; method in brief: as §1

| SMILES | relative binding affinity (RBA) [2] | further results |
| --- | --- | --- |
| CCOC(=O)[C@@H]1C2CCC(C[C@@H]1OC(=O)c1ccccc1)N2C (some centres undefined) [COCAETHYLENE] | 0.74 | relative binding affinity (RBA) [1]: 0.97; Ki [3]: 3.4 nM |
| COC(=O)[C@@H]1C2CCC(C[C@@H]1OC(=O)c1ccccc1)N2 (some centres undefined) | 4.3 |  |
| CN1C2CCC1CC(O)C2 (centres undefined) | 91000 |  |
| COC(=O)[C@H]1[C@@H](c2ccc(F)cc2)C[C@H]2CC[C@H]1N2C | 19 |  |
| COC(=O)[C@H]1[C@@H](OC(=O)c2ccccc2)C[C@@H]2CC[C@H]1N2C [COCAINE] |  | relative binding affinity (RBA) [4]: 1; Kd [5]: 4.4 nM; Ki [6]: 3.5 nM; relative binding affinity (RBA) [7]: 1 |
| CN1C2CCC1[C@@H](C(N)=O)[C@@H](OC(=O)c1ccccc1)C2 (some centres undefined) | 22 |  |
| COC(=O)C1C2CCC(C[C@@H]1c1ccc(C)cc1)N2C (single isomer, unassigned) | 14 |  |
| COC(=O)[C@H]1C2CCC(C[C@@H]1OC(=O)c1ccccc1)N2 (stereo in doubt) | 1800 |  |
| CCCC[N+]1(C)C2CC(OC(=O)[C@H](CO)c3ccccc3)CC1C1OC12 (some centres undefined) | 3700 |  |
| COC(=O)[C@@H]1C2CCC(C[C@@H]1c1ccc(Cl)c(Cl)c1)N2C (some centres undefined) | 8.5 |  |
| CN(C)C(=O)[C@@H]1C2CCC(C[C@@H]1OC(=O)c1ccccc1)N2C (some centres undefined) | 7.4 |  |
| CON(C)C(=O)[C@@H]1C2CCC(C[C@@H]1OC(=O)c1ccccc1)N2C (some centres undefined) | 21 |  |
| COC(=O)[C@@H]1C2CCC(C[C@@H]1OC(=O)c1cccc(O)c1)N2C (some centres undefined) | 8.4 |  |
| CN1C2CC(OC(=O)[C@](O)(CO)c3ccccc3)CC1C1OC12 (some centres undefined) | 59000 |  |
| C[N+]1(C)[C@@H]2C[C@@H](OC(=O)[C@H](CO)c3ccccc3)C[C@H]1[C@@H]1O[C@@H]12 | 5900 |  |
| CN1C2CCC1[C@@H](C(=O)O)[C@@H](O)C2 (some centres undefined) | 28000 | relative binding affinity (RBA) [1]: 28000; Ki [3]: 95000 nM |
| COC(=O)[C@H]1C2CCC(C[C@@H]1OC(=O)c1ccccc1)N2 (stereo in doubt; 36) | 1100 |  |

| SMILES | relative binding affinity (RBA) [2] | further results |
| --- | --- | --- |
| COC(=O)C1C2CC[C@H](C[C@@H]1c1ccc(Cl)cc1)N2C (some centres undefined) | 9.3 |  |
| CN1C2CCC1[C@@H](C(=O)Oc1ccccc1)[C@@H](c1ccc(Cl)cc1)C2 (some centres undefined) | 1.7 |  |
| CN1C2CCC1[C@@H](C(=O)O)[C@@H](OC(=O)c1ccccc1)C2 (some centres undefined) | 9.8 | relative binding affinity (RBA) [1]: 12; Ki [3]: 43 nM |
| O=C(O[C@H]1CC2CCC(N2)[C@H]1C(=O)O)c1ccccc1 (some centres undefined) | 120 |  |
| COC(=O)[C@@H]1C2CCC(C[C@@H]1c1ccc(I)cc1)N2C (some centres undefined) | 4.5 |  |
| COC(=O)C1=CCC2CCC1N2C (centres undefined) | 21000 |  |
| C[N+]1([O-])[C@@H]2CC[C@H]1C[C@@H](OC(=O)C(CO)c1ccccc1)C2 (some centres undefined) | 90000 |  |
| CCOC(=O)[C@@H]1C2C(C)CC(C[C@@H]1OC(=O)c1ccccc1)N2C (some centres undefined) | 0.21 |  |
| CN1[C@@H]2C[C@@H](OC(=O)[C@H](CO)c3ccccc3)C[C@H]1[C@@H]1O[C@H]12 | 49000 |  |
| CN1C2CCC1[C@@H](C(=O)O)[C@@H](OC(=O)c1cccc(O)c1)C2 (some centres undefined) | 32 |  |
| CNC(=O)[C@@H]1C2CCC(C[C@@H]1OC(=O)c1ccccc1)N2C (some centres undefined) | 29 |  |
| COC(=O)[C@@H]1C2CC[C@H](C[C@@H]1c1ccccc1)N2C | 29 |  |
| COC(=O)[C@@H]1C2CCC(C[C@@H]1O)N2C (some centres undefined) | 2500 | relative binding affinity (RBA) [1]: 1500; Ki [3]: 5200 nM |
| C[N+]1([O-])C2CC(OC(=O)[C@H](CO)c3ccccc3)CC1C1OC12 (some centres undefined) | 130000 |  |
| CN1C2CCC1[C@@H](C(=O)O)[C@@H](OC(=O)c1ccc(O)cc1)C2 (some centres undefined) | 36 |  |
| CCCOC(=O)[C@@H]1C2CCC(C[C@@H]1OC(=O)c1ccccc1)N2C (some centres undefined) | 0.23 |  |

From ChEMBL document CHEMBL1139455, “Three-dimensional quantitative structure-activity relationship modeling of cocaine binding by a novel human monoclonal antibody” (J Med Chem, 2004)
